Here are results for six compounds from ChEMBL document CHEMBL4610124, “Novel Thienopyrimidine Inhibitors of Leishmania N-Myristoyltransferase with On-Target Activity in Intracellular Amastigotes” (J Med Chem, 2020).

Usually IC50 stands for the concentration at which inhibition is half-maximal. High values mean weaker potency in that assay, low ones greater potency in that assay. The term EC50 denotes the concentration giving half of the maximal effect. Low readings indicate a more potent agent, high ones a less potent agent.

System in one data set: not listed separately
The experiment in a line: Inhibition of Leishmania major NMT using p60 SRC(2 to […]) as substrate by CPM dye based fluorescence assay.
Conditions: not given; call rule not given here
The compound `CCN(C)c1nc(N(C)C2CCN(C)CC2)nc2ccsc12` showed an IC50 of 0.73 µM. That is a sub-micromolar value.

`CN1CCC(N(C)c2nc(N(C)CCC#N)c3sccc3n2)CC1`: the IC50 stood at 0.2 µM.

With `CN(CCC#N)c1nc(N(C)[C@H]2C[C@H]3CC[C@@H](C2)N3C)nc2ccccc12`, half-maximal inhibition (IC50) required 13 µM.

Compound `CN(C)CCCN(C)c1nc(N(C)CCC#N)c2sccc2n1` displayed an IC50 of 2.7 µM.

A further data set relates to Leishmania donovani. The data set can be described thus: Effect on total NMT expression in Leishmania donovani MHOM/ET/67/HU3 intracellular amastigotes after 12 hrs in presence of YnMyr by Western blot analysis. It is filed as ADME, organism-based.
Conditions: not given
The essentials: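 Amastigotes from spleens of Rag-2−/− mice, isolated by saponin lysis, seeded at 7.5 × 10⁷/mL in RPMI/10% FCS with inhibitor for 1 h at 37 °C. Then resuspended in fresh medium with inhibitor plus YnMyr (50 μM final) for 12 h. Lysates were click-labelled and run on SDS-PAGE, then immunoblotted with anti-LdNMT antibody.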
A general note: In western blotting, separated proteins are transferred to a membrane and probed.
Regarding `CN1CCC(N(C)c2nc(N(C)CCC#N)c3sccc3n2)CC1`, the Activity entry is given as “Non-Toxic”.

As to `CN1CCC(N(C)c2nc(N(C)CCC#N)c3sc(C(C)(C)C)cc3n2)C1` (stereo not given), the Activity result is “Non-Toxic”.

On to `CN1CCC(N(C)c2nc(N(C)CCC#N)c3ccccc3n2)C1` (stereo not given), for which the Activity result is given as “Non-Toxic”.

The test system of another data set is Leishmania donovani. The data set can be described thus: Antileishmanial activity against Leishmania donovani MHOM/ET/67/HU3 intracellular amastigotes measured after 72 hrs by alamar blue dye based fluorescence assay. In kind it is functional, organism-based. To be noted: MHOM/ET/67/HU3, 72 h. Summed up:
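Ex vivo L. donovani LV9 amastigotes, kept by serial passage in Rag-2−/− mice, isolated from infected spleens by homogenization and saponin lysis. Plated at 4 × 10⁵ per well in RPMI with 20% heat-inactivated FCS, adenine, 20 mM MES (pH 5.5), hemin, biopterin and biotin.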
(Resazurin is reduced to fluorescent resorufin, in cell work by metabolically active cells.)
On to `CCN(C)c1nc(N(C)C2CCN(C)CC2)nc2ccsc12`, for which the EC50 is over 50 µM.

In the case of `CN1CCC(N(C)c2nc(N(C)CCC#N)c3ccccc3n2)C1` (stereo not given), it took 6.6 µM to reach a half-maximal effect (EC50).

`CN(CCC#N)c1nc(N(C)[C@H]2C[C@H]3CC[C@@H](C2)N3C)nc2ccccc12` returned an EC50 of over 50 µM.

`CN(C)CCCN(C)c1nc(N(C)CCC#N)c2sccc2n1` registered a concentration for a half-maximal effect (EC50) of over 50 µM.

System in a further data set: not listed separately
The data set can be described thus: Inhibition of Leishmania donovani NMT using p60 SRC(2 to […]) as substrate by CPM dye based fluorescence assay.
Conditions: not given
Compound `CN1CCC(N(C)c2nc(N(C)CCC#N)c3sccc3n2)CC1` came in with an IC50 of 0.34 µM.

Take `CN1CCC(N(C)c2nc(N(C)CCC#N)c3ccccc3n2)C1` (stereo not given): it took 9.5 µM to reach half-maximal inhibition (IC50).

`CN(CCC#N)c1nc(N(C)[C@H]2C[C@H]3CC[C@@H](C2)N3C)nc2ccccc12` had an IC50 of 16 µM.

Take `CN(C)CCCN(C)c1nc(N(C)CCC#N)c2sccc2n1`: the IC50 was in the range of 0.15 to 0.59 µM.

The target of another data set is T1, Glycylpeptide N-tetradecanoyltransferase 1 (Homo sapiens, UniProt P30419).
T1 sequence (P30419 whole entry): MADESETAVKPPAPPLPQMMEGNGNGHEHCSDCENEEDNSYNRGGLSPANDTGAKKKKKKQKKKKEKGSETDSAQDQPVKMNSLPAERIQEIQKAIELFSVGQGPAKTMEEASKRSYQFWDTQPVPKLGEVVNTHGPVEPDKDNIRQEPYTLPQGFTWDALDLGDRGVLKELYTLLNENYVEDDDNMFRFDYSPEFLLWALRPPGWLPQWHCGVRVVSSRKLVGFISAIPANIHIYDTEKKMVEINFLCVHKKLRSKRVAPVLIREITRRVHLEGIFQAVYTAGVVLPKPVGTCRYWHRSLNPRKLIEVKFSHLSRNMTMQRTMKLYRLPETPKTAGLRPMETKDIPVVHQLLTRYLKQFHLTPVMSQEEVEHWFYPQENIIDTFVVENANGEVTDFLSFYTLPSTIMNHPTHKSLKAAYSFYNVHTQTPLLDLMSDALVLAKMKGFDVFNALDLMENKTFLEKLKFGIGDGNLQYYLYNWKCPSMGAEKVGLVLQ
In kind it is ADME.
Conditions: not given
`CCN(C)c1nc(N(C)C2CCN(C)CC2)nc2ccsc12`: the IC50 is 7.9 µM.

`CN1CCC(N(C)c2nc(N(C)CCC#N)c3sccc3n2)CC1` returned an IC50 of 5.7 µM.

For the compound `CN(CCC#N)c1nc(N(C)[C@H]2C[C@H]3CC[C@@H](C2)N3C)nc2ccccc12`, the IC50 is over 100 µM.

`CN(C)CCCN(C)c1nc(N(C)CCC#N)c2sccc2n1` had a concentration for half-maximal inhibition (IC50) of over 100 µM.

A further data set deals with human NMT1 versus Leishmania donovani NMT. The experiment in a line: Selectivity ratio of IC50 for human NMT1 to IC50 for Leishmania donovani NMT. To be noted: read-out: Ratio IC50. In kind it is toxicity. Summed up:
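Ratio of IC₅₀ for HsNMT1 to IC₅₀ for LdNMT. Both were measured in a fluorogenic CPM assay, in which coenzyme A released by acyl transfer is detected with the thiol-reactive dye CPM.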
As to `CN(C)CCCN(C)c1nc(N(C)CCC#N)c2sccc2n1`, the selectivity ratio is over 170.
